Laboratory results reported in ChEMBL document CHEMBL1152560, “Substituted 2-arylbenzothiazoles as kinase inhibitors: hit-to-lead optimization” (Bioorg Med Chem, 2009).

Columns and labels:
Aurora kinase A = molecular target: T1, Aurora kinase A (Homo sapiens, UniProt O14965); test: Inhibition of Aurora-A by microplate scintillation counting
T1 sequence (O14965 whole entry): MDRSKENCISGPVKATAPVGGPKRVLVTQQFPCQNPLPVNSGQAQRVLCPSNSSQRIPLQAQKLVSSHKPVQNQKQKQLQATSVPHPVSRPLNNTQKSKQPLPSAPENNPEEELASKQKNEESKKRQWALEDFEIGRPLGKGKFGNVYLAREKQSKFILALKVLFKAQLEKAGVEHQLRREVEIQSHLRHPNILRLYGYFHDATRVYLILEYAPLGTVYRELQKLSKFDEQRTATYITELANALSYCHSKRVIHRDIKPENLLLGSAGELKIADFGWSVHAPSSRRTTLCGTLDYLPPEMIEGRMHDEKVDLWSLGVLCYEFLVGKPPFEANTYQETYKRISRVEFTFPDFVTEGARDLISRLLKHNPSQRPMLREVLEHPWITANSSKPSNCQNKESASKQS
Method in brief: (§1)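 Substrates: tetra(LRRWSLG) for Aurora A/B; poly(Ala,Glu,Lys,Tyr)6:2:5:1 for PDGFRβ; poly(Glu,Tyr)4:1 for TIE2 and VEGFR2. Stopped with 2% H3PO4.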

Aurora kinase B = Aurora kinase B (Homo sapiens, UniProt Q96GD4); test: Inhibition of Aurora-B by microplate scintillation counting; method in brief: as §1
[1] = molecular target: Vascular endothelial growth factor receptor 2 (Homo sapiens, UniProt P35968); test: Inhibition of VEGFR2 by microplate scintillation counting
Angiopoietin-1 receptor [2] = molecular target: T2, Angiopoietin-1 receptor (Homo sapiens, UniProt Q02763); test: Inhibition of TIE2 by microplate scintillation counting
[3] = molecular target: Platelet-derived growth factor receptor beta (Homo sapiens, UniProt P09619); test: Inhibition of PDGFRbeta by microplate scintillation counting; method in brief: as §1
[4] = molecular target: Vascular endothelial growth factor receptor 3 (Homo sapiens, UniProt P35916); test: Inhibition of VEGFR3 by microplate scintillation counting
Method in brief: (§2)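 Radiometric FlashPlate assay using recombinant kinase (10–200 ng/well) with poly(Glu,Tyr)4:1 substrate. Buffer: 60 mM HEPES-NaOH pH 7.5, 3 mM MgCl2, 3 mM MnCl2, 3 µM orthovanadate, 1.2 mM DTT, PEG 20000, 1 µM [γ-33P]-ATP. Run 80 min at 30 °C, stopped with H3PO4, and 33P incorporation counted.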

[5] = molecular target: T3, Epidermal growth factor receptor (Homo sapiens, UniProt P00533); test: Inhibition of wild type EGF-R by microplate scintillation counting
[6] = molecular target: Receptor tyrosine-protein kinase erbB-2 (Homo sapiens, UniProt P04626); test: Inhibition of ERBB2 by microplate scintillation counting; method in brief: as §2
[7] = molecular target: T3, Epidermal growth factor receptor; test: Inhibition of EGFR in human HCT116 cells by cellular phosphorylation assay
Angiopoietin-1 receptor [8] = molecular target: T2, Angiopoietin-1 receptor; test: Inhibition of TIE2 in human HCT116 cells by cellular phosphorylation assay; assay type: cell-based, HCT-116
Method in brief: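 TIE2 autophosphorylation in cells expressing the receptor. Compound was applied, cells were stimulated, then lysed with phosphoprotein levels preserved. Phosphorylation was quantified by sandwich ELISA with a receptor-specific capture antibody and anti-phosphotyrosine antibody, relative to the stimulated high control.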

Sequence of Aurora kinase B (Q96GD4 whole entry): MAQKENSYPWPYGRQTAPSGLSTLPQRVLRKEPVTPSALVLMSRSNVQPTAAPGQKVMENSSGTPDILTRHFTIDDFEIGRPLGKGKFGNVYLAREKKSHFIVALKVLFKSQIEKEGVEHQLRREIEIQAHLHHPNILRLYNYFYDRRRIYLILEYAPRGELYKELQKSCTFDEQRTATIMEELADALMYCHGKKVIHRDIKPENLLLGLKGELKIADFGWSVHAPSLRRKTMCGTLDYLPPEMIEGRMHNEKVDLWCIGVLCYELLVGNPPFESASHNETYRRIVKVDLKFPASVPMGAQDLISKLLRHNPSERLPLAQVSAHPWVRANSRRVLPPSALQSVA
Sequence of Platelet-derived growth factor receptor beta (P09619 whole entry): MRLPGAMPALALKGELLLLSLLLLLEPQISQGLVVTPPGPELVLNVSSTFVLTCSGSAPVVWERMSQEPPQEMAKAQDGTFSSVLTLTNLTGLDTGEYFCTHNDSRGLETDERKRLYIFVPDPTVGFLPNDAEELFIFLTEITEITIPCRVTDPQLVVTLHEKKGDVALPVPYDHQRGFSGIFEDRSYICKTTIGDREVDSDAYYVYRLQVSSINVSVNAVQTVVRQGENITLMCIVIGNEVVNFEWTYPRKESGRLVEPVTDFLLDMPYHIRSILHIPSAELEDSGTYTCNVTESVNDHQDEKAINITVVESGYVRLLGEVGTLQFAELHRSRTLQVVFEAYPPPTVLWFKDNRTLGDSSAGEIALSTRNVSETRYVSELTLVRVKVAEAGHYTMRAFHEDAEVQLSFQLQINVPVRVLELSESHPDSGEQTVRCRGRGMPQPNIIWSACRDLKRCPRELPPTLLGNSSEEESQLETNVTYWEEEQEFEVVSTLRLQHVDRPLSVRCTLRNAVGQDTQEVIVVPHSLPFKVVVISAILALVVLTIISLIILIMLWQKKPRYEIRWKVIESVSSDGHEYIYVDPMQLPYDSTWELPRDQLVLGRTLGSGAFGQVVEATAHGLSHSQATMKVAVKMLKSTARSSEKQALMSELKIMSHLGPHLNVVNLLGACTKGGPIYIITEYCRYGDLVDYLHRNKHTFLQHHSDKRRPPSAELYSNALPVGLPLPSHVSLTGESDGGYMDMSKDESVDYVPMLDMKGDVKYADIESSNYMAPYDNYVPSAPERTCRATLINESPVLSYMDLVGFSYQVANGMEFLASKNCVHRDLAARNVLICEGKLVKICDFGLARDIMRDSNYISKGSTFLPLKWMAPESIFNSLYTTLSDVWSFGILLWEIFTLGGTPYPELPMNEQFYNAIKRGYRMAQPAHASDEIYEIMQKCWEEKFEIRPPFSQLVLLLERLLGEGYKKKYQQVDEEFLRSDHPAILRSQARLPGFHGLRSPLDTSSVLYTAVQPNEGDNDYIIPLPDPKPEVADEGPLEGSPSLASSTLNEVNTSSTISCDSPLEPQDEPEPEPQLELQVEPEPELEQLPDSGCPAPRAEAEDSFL
Sequence of Vascular endothelial growth factor receptor 3 (P35916 whole entry): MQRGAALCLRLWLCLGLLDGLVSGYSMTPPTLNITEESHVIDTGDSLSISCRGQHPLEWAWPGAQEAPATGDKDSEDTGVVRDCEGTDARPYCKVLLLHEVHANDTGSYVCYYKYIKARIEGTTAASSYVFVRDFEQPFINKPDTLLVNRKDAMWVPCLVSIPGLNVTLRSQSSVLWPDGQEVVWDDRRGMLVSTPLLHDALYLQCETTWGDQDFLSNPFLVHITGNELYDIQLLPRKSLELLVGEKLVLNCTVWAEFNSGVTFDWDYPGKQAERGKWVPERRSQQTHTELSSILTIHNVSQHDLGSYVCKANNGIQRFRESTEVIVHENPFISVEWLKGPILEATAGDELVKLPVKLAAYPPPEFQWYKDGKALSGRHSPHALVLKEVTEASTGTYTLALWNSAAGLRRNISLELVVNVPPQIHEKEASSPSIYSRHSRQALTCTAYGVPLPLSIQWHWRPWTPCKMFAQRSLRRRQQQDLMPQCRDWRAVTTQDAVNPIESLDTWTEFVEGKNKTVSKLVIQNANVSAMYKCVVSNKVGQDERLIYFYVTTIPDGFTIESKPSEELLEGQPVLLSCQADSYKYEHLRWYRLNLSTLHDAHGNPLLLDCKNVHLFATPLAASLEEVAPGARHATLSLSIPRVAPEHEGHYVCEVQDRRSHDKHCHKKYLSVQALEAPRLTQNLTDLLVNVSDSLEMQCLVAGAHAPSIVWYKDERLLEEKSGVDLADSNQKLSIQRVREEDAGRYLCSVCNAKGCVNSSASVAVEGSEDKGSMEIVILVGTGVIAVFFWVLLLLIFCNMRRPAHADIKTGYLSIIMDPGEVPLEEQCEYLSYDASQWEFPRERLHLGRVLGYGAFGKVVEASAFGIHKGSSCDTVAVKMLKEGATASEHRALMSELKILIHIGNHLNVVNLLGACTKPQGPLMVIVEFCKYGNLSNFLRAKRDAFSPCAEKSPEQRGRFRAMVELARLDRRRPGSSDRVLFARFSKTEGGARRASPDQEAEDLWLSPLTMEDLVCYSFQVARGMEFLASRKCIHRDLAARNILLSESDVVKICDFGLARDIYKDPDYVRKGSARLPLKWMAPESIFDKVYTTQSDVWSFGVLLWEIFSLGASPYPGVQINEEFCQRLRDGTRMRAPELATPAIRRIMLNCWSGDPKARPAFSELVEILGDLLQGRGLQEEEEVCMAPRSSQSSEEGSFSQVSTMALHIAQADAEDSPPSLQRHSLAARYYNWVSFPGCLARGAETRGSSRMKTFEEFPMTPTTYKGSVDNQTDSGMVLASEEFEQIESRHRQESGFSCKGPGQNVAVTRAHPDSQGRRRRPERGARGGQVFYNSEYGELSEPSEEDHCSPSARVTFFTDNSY
T2 sequence (Q02763 whole entry): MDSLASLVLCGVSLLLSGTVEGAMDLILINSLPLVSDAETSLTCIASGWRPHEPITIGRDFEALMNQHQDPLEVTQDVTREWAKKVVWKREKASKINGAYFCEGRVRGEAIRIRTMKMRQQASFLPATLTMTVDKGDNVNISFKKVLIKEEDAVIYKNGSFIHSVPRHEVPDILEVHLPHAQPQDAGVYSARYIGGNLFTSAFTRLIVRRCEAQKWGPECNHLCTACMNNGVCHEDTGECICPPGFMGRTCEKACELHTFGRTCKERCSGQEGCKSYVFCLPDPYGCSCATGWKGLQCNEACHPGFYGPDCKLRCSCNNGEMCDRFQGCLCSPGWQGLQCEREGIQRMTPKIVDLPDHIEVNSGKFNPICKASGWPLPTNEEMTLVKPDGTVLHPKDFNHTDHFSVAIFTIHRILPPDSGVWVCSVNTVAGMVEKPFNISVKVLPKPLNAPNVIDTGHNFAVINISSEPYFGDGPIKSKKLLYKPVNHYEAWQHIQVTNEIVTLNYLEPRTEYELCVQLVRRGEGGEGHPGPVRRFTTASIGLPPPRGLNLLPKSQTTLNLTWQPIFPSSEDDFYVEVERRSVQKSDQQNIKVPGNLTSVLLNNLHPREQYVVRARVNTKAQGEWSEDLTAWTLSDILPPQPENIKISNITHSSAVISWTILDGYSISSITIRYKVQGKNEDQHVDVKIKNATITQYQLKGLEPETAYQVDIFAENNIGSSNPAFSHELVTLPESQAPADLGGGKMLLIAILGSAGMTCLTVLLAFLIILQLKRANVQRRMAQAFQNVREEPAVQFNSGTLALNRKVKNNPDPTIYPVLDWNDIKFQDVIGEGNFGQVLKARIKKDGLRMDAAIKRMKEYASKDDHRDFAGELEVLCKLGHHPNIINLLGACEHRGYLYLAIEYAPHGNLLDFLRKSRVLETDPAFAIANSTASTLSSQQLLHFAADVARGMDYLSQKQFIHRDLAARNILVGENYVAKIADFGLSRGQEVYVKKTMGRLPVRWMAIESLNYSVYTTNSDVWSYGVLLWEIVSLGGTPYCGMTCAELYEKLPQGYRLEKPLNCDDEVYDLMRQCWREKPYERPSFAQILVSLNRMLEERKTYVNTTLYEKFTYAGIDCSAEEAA

Row | Compound | IC50 (Aurora kinase A) [nM] | IC50 (Aurora kinase B) [nM] | IC50 [1] [nM] | IC50 (Angiopoietin-1 receptor [2]) [nM] | IC50 [3] [nM] | IC50 [4] [nM] | IC50 [5] [nM] | IC50 [6] [nM] | EC50 [7] [nM] | EC50 (Angiopoietin-1 receptor [8]) [nM]
1 | COc1cc2c(N(C)c3ccc(-c4nc5ccccc5s4)c(OC)c3)ncnc2cc1OCCCN1CCN(C)CC1 | 3300 | 8000 | > 10000 | > 10000 | > 10000 | > 10000 |  |  |  | 
2 | COc1cc2c(Nc3ccc(-c4nc5ccccc5s4)c(OC)c3)ncnc2cc1OCCCN1CCN(C)CC1 | 120 | 300 | 1200 | 110 | 2100 | 7100 | 2 | 5 | 9400 | > 10000
3 | COc1cc2ncnc(Nc3ccc(-c4nc5ccccc5s4)c(F)c3)c2cc1OCCCN1CCN(C)CC1 | 200 | 670 |  | 3100 | 8700 |  | 2300 | > 10000 |  | 
4 | COc1cc2c(Nc3ccc(-c4nc5ccccc5s4)cc3O)ncnc2cc1OCCCN1CCN(C)CC1 | 230 | 270 | 280 | 230 | > 10000 | 4500 | 350 | 3600 |  | 
5 | COc1cc2ncnc(Nc3ccc(-c4nc5cc(C(F)(F)F)ccc5s4)cc3)c2cc1OCCCN1CCN(C)CC1 | 1200 | 2100 |  | > 10000 | > 10000 |  | > 10000 | > 10000 |  | 
6 | COc1cc2ncnc(Nc3ccc(-c4nc5ccccc5s4)c(OC)c3)c2cc1OCCCN1CCN(C)CC1 | 1600 | > 10000 |  | 1400 | 3800 |  | 15 | 47 |  | 
7 | COc1cc2c(Nc3ccc(-c4nc5ccc(Cl)cc5s4)cc3F)ncnc2cc1OCCCN1CCN(C)CC1 | 85 | 90 | 2250 | 615 | 9200 | 3000 | 6200 | > 10000 |  | 
8 | COc1ccc2nc(-c3ccc(Nc4ncnc5cc(OCCCN6CCN(C)CC6)c(OC)cc45)cc3)sc2c1 | 62 | 48 | 690 | 390 | > 10000 | 1900 | 200 | 130 |  | 
9 | COc1cc2c(Nc3ccc(-c4nc5ccccc5s4)cc3)ncnc2cc1OCCCN1CCN(C)CC1 | 14 | 60 | 12 | 54 | 1400 | 69 | 46 | 100 |  | 
10 | COc1cc2c(Nc3ccc(-c4nc5ccccc5s4)c(F)c3)ncnc2cc1OCCCN1CCN(C)CC1 | 9 | 27 | 44 | 9 | 2100 | 210 | 430 | 300 | > 10000 | > 10000
11 | COc1cc2c(Nc3ccc(-c4nc5ccc(F)cc5s4)cc3)ncnc2cc1OCCCN1CCN(C)CC1 | 26 | 41 | 335 | 235 | 3400 | 865 | 730 | 6950 | > 10000 | > 10000
12 | COc1cc(-c2nc3ccccc3s2)ccc1Nc1ncnc2cc(OC)c(OC)cc12 | > 10000 | > 10000 | > 10000 |  |  |  | 63 |  |  | 
13 | COc1cc2ncnc(Nc3ccc(-c4nc5ccccc5s4)c(Cl)c3)c2cc1OCCCN1CCN(C)CC1 | 690 | 4800 |  | 510 | 7700 |  | 44 | 180 |  | 

Next, values leading:

Row | IC50 (Aurora kinase A) [nM] | IC50 (Aurora kinase B) [nM] | IC50 [1] [nM] | IC50 (Angiopoietin-1 receptor [2]) [nM] | IC50 [3] [nM] | IC50 [4] [nM] | IC50 [5] [nM] | IC50 [6] [nM] | EC50 [7] [nM] | EC50 (Angiopoietin-1 receptor [8]) [nM] | Compound
14 | 230 | 260 | 350 | 68 | 7900 | 1500 |  |  |  |  | COc1cc2c(Nc3ccc(-c4nc5ccccc5s4)c(C)c3)ncnc2cc1OCCCN1CCN(C)CC1
15 | 54 | 64 | 2500 | 410 | 8000 | 9300 | 260 | 2300 |  |  | COc1cc2c(Nc3ccc(-c4nc5ccc(Cl)cc5s4)cc3)ncnc2cc1OCCCN1CCN(C)CC1
16 |  |  | 6300 |  |  |  |  |  |  |  | COc1cc2ncnc(Nc3ccc(-c4nc5ccccc5s4)cc3)c2cc1OC
17 | 110 | 510 |  |  | 3800 |  |  | 2200 |  |  | COc1cc2ncnc(Nc3ccc(-c4nc5ccccc5s4)cc3)c2cc1OCCCN1CCN(C)CC1
18 | 9400 | > 10000 |  | 350 | > 10000 |  | 1400 | 5900 |  |  | COc1cc2ncnc(Nc3ccc(-c4nc5ccccc5s4)cc3C)c2cc1OCCCN1CCN(C)CC1
19 | 290 | 520 | > 10000 | 590 | 9100 | > 10000 | > 10000 | > 10000 |  |  | COc1cc2c(Nc3ccc(-c4nc5ccccc5s4)cc3OC(F)(F)F)ncnc2cc1OCCCN1CCN(C)CC1
20 | 26 | 28 | 62 | 29 | 4400 | 350 | 805 | 2400 | > 10000 | 2100 | COc1cc2c(Nc3ccc(-c4nc5ccccc5s4)cc3F)ncnc2cc1OCCCN1CCN(C)CC1
21 | > 10000 | 4200 | 6900 |  |  |  | 2200 |  |  |  | COc1cc2ncnc(Nc3ccc(-c4nc5ccccc5s4)cc3O)c2cc1OC
22 | 300 | 640 |  | 5300 | 10000 |  | 3300 | > 10000 |  |  | COc1cc2ncnc(Nc3ccc(-c4nc5ccccc5s4)c(O)c3)c2cc1OCCCN1CCN(C)CC1
23 | 400 | 500 |  | 4000 | 9900 |  | > 10000 | > 10000 |  |  | COc1cc2ncnc(Nc3ccc(-c4nc5cc(Cl)ccc5s4)cc3)c2cc1OCCCN1CCN(C)CC1
24 | 340 | 440 |  | 38 | 6700 | 340 |  | 490 |  |  | COc1cc2c(Nc3ccc(-c4nc5ccccc5s4)cc3C)ncnc2cc1OCCCN1CCN(C)CC1
25 | 24 | 62 | 610 | 510 | > 10000 | 1300 | > 10000 | > 10000 | > 10000 | > 10000 | COc1cc2c(Nc3ccc(-c4nc5cc(Cl)ccc5s4)cc3)ncnc2cc1OCCCN1CCN(C)CC1
26 | 1300 | 1900 |  | 6100 | > 10000 |  | > 10000 | > 10000 |  |  | COc1cc(-c2nc3ccccc3s2)ccc1Nc1ncnc2cc(OC)c(OCCCN3CCN(C)CC3)cc12
27 | 27 | 78 | 120 | 37 | 3600 | 470 |  | 38 |  | 10000 | COc1cc2c(Nc3ccc(-c4nc5ccccc5s4)c(Cl)c3)ncnc2cc1OCCCN1CCN(C)CC1
28 | 60 | 120 | > 10000 | 3300 | 8200 | > 10000 | > 10000 | > 10000 | > 10000 | > 10000 | COc1cc2c(Nc3ccc(-c4nc5cc(C(F)(F)F)ccc5s4)cc3)ncnc2cc1OCCCN1CCN(C)CC1
29 | 91 | 59 | 380 | 120 | 4500 | 520 | 110 | 780 | 33000 | > 10000 | COc1cc2c(Nc3ccc(-c4nc5ccccc5s4)c(O)c3)ncnc2cc1OCCCN1CCN(C)CC1
30 | 390 | 410 |  | 360 | 10000 |  | 4500 | > 10000 |  |  | COc1cc2ncnc(Nc3ccc(-c4nc5ccccc5s4)cc3F)c2cc1OCCCN1CCN(C)CC1
31 | 800 | 800 |  | 880 | > 10000 |  | 230 | 2300 |  |  | COc1cc2ncnc(Nc3ccc(-c4nc5ccccc5s4)cc3O)c2cc1OCCCN1CCN(C)CC1
